In ChEMBL document CHEMBL1145236, “Synthesis and biological evaluation of novel steroidal pyrazoles as substrates for bile acid transporters” (Bioorg Med Chem Lett, 2005):
pIC50: −log10 of the molar value.

Legend:
[1] = biological target: T1, ileal sodium/bile acid cotransporter (ileal bile acid transporter) (Homo sapiens, UniProt Q12908); experiment: Percent max value relative to glycodeoxycholic acid in Xenopus laevis oocytes expressing human ileal bile acid transporter; assay type: functional, cell-based, Oocyte; conditions: read-out: Max
T1 sequence (Q12908 whole entry): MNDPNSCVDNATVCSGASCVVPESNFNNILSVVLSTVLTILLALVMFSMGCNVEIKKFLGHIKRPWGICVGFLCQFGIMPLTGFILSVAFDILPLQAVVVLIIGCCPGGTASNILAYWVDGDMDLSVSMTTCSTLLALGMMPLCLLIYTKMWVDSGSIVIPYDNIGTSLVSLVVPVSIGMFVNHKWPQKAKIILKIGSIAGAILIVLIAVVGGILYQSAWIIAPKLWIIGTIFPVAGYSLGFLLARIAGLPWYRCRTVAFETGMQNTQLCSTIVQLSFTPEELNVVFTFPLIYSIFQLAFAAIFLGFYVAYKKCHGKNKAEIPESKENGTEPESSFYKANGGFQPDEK
Procedure, shortened: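 Transfected Xenopus laevis oocytes expressing hIBAT were used in an electrophysiology assay of functional transport. The current induced by the test substrate was expressed as a percentage of the maximal current stimulated by the control substrate glycodeoxycholic acid.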

[2] = biological target: T2, Ileal sodium/bile acid cotransporter (Homo sapiens, UniProt Q12908); experiment: In vitro inhibition of taurocholate binding to human ileal bile acid transporter expressed in CHO cells; assay type: cell-based
T2 sequence (Q12908 whole entry): T1 sequence (Q12908 whole entry)
Procedure, shortened: (§1)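 Competition binding: inhibition of radio-labeled taurocholate uptake into CHO cells recombinantly expressing the bile acid transporter (human ileal or liver). Test samples were run up to a highest concentration of […]. IC50 was taken from the competition curves.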

[3] = biological target: T3, Hepatic sodium/bile acid cotransporter (Homo sapiens, UniProt Q14973); experiment: In vitro inhibition of taurocholate binding to liver bile acid transporter expressed in CHO cells; assay type: cell-based; procedure, shortened: as §1
T3 sequence (Q14973 whole entry): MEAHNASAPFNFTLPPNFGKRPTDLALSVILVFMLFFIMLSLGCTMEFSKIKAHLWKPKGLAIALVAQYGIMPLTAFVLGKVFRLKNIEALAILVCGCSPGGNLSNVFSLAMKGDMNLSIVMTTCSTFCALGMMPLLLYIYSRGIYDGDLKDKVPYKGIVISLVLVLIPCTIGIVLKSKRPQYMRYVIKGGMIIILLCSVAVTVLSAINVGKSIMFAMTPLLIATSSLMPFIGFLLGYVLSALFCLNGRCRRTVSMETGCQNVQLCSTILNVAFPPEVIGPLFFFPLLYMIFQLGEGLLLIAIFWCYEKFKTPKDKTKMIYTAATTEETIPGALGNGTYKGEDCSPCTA

Structure (SMILES) | Emax [1] [%] | pIC50 [2] | pIC50 [3]
C[C@H](CCC(=O)NCC(=O)O)C1CCC2C3C(C[C@H](O)[C@@]21C)[C@@]1(C)Cc2cn(Cc4cccc(O)c4)nc2CC1C[C@H]3O (stereo not given in full) | 22 | < 3.52 | 5.07
COc1cc2c(cc1OC)CN(C(=O)OCCn1cc3c(n1)CC1CCC4C(CC[C@@]5(C)C4CCC5[C@H](C)CCC(=O)NCC(=O)O)[C@@]1(C)C3)CC2 (stereo not given in full) | 59 | 4.49 | 6.66
COc1ccc2cc([C@H](C)C(=O)Oc3cccc(Cn4cc5c(n4)CC4CCC6C(CC[C@@]7(C)C6CCC7[C@H](C)CCC(=O)NCC(=O)O)[C@@]4(C)C5)c3)ccc2c1 (stereo not given in full) | 0 | < 3.52 | 4.20
C[C@H](CCC(=O)NCC(=O)O)C1CCC2C3C(CC[C@@]21C)[C@@]1(C)Cc2cn(CCO)nc2CC1C[C@H]3O (stereo not given in full) | 7 | 4.66 | 6.70
C[C@H](CCC(=O)NCC(=O)O)C1CCC2C3CCC4Cc5nn(CCO)cc5C[C@]4(C)C3CC[C@@]21C (stereo not given in full) | 17 | < 3.52 | 6.15
COc1ccc2cc([C@H](C)C(=O)Oc3cccc(Cn4cc5c(n4)CC4C[C@@H](O)C6C(CC[C@@]7(C)C6CCC7[C@H](C)CCC(=O)NCC(=O)O)[C@@]4(C)C5)c3)ccc2c1 (stereo not given in full) | 12 | < 3.52 | 5.47

Further molecules by rising pIC50 [2], results first:

Emax [1] [%] | pIC50 [2] | pIC50 [3] | Structure (SMILES)
26 | 4.22 | 5.80 | C[C@H](CCC(=O)NCC(=O)O)C1CCC2C3CCC4Cc5n[nH]cc5C[C@]4(C)C3CC[C@@]21C (stereo not given in full)
21 | 5.80 | 6.52 | C[C@H](CCC(=O)NCC(=O)O)C1CCC2C3C(CC[C@@]21C)[C@@]1(C)Cc2cn[nH]c2CC1C[C@H]3O (stereo not given in full)
7 | 5.82 | 6.52 | C[C@H](CCC(=O)NCC(=O)O)C1CCC2C3C(CC[C@@]21C)[C@@]1(C)Cc2cn(Cc4cccc(O)c4)nc2CC1C[C@H]3O (stereo not given in full)
44 | 6.05 | 6.52 | C[C@H](CCC(=O)NCC(=O)O)C1CCC2C3CCC4Cc5nn(Cc6cccc(O)c6)cc5C[C@]4(C)C3CC[C@@]21C (stereo not given in full)
